Assay results reported in ChEMBL document CHEMBL1146217, “Growth inhibition of Mycobacterium bovis, Mycobacterium tuberculosis and Mycobacterium avium in vitro: effect of 1-beta-D-2'-arabinofuranosyl and 1-(2'-deoxy-2'-fluoro-beta-D-2'-ribofuranosyl) pyrimidine nucleoside analogs” (J Med Chem, 2007).
Values after ≈ are worked out from the molar mass of the structure shown.

Columns and labels:
[1] = tested on: Enterococcus faecalis; test: Antibacterial activity Enterococcus faecalis ATCC 29212 after 16 to 20 hrs by broth microdilution method; format: functional
Procedure, shortened: (§1)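 Broth microdilution MIC. Exponentially growing bacteria diluted in sterile liquid medium to a final inoculum of 1 × 10⁴ CFU/mL. Cultured with compound dilutions for 16-20 h; compounds tested at 100, 50, 10 and 1 µg/mL. MIC taken as the concentration giving 100% inhibition of bacterial growth.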

[2] = tested on: Mycobacterium avium; test: Antimycobacterial activity against Mycobacterium avium ATCC 25291 by microplate Alamar blue assay; format: functional
Procedure, shortened: (§2)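 Same alamar blue microplate setup (7H9GC, 2.5 × 10⁵ CFU/mL, 6 days, then dye read after about 24 h), using 2-fold compound dilutions. MIC90 is the lowest concentration giving about 90% inhibition relative to bacteria-only wells after background subtraction. Visual MIC is the lowest concentration preventing the blue-to-pink change.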

[3] = tested on: Staphylococcus epidermidis; test: Antibacterial activity against Staphylococcus epidermidis ATCC 14990 after 16 to 20 hrs by broth microdilution method; format: functional; procedure, shortened: as §1
[4] = tested on: Mycobacterium tuberculosis; test: Antimycobacterial activity against Mycobacterium tuberculosis H37Ra at 100 ug/mL by microplate Alamar blue assay; format: functional
Procedure, shortened: (§3)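 MABA with M. bovis BCG, M. tuberculosis H37Ra or M. avium ATCC 25291. DMSO stocks (10 mg/mL) diluted in 7H9GC; final inoculum 2.5 × 10⁵ CFU/mL. Incubated 6 days, then alamar blue plus Tween 80 added and read by fluorescence after about 24 h. […]. Tested in triplicate at 100, 50, 10 and 1 µg/mL; two experiments, mean reported.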

[5] = tested on: Staphylococcus aureus; test: Antibacterial activity against Staphylococcus aureus ATCC 25923 after 16 to 20 hrs by broth microdilution method; format: functional; procedure, shortened: as §1
[6] = tested on: Vero; test: Toxicity against Vero cells after 3 days by MTT test; format: cell-based; conditions: chlorocebus sabaeus, 72 h
Procedure, shortened: (§4)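 MTT viability assay. Vero or HFF cells seeded at 2.5 × 10⁵ cells/well and left to attach 6-8 h. Exposed to compound at 100, 50, 25, 12.5, 6.3 and 1.5 µg/mL for 3 days at 37 °C, with a DMSO control. MTT added for 4 h, then solubilized overnight; absorbance read at 560-650 nm.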

[7] = tested on: Proteus vulgaris; test: Antibacterial activity against Proteus vulgaris ATCC 49132 after 16 to 20 hrs by broth microdilution method; format: functional; procedure, shortened: as §1
[8] = tested on: Mycobacterium tuberculosis; test: Antimycobacterial activity against Mycobacterium tuberculosis H37Ra at 1ug/mL by microplate Alamar blue assay; format: functional; procedure, shortened: as §3
[9] = tested on: Streptococcus pneumoniae; test: Antibacterial activity Streptococcus pneumoniae ATCC 49619 after 16 to 20 hrs by broth microdilution method; format: functional; procedure, shortened: as §1
[10] = tested on: Pseudomonas aeruginosa; test: Antibacterial activity against Pseudomonas aeruginosa […] after 16 to 20 hrs by broth microdilution method; format: functional; conditions: for MIC: Pseudomonas aeruginosa, ATCC 13048; procedure, shortened: as §1
[11] = tested on: Escherichia coli; test: Antibacterial activity against Escherichia coli ATCC 25922 after 16 to 20 hrs by broth microdilution method; format: functional; conditions: for MIC: Escherichia coli, ATCC 25922; procedure, shortened: as §1
[12] = tested on: Klebsiella aerogenes; test: Antibacterial activity against Enterobacter aerogenes after 16 to 20 hrs by broth microdilution method; format: functional; conditions: for MIC: Klebsiella aerogenes; procedure, shortened: as §1
[13] = tested on: Mycobacterium avium; test: Antimycobacterial activity against Mycobacterium avium ATCC 25291 at 100 ug/mL by microplate Alamar blue assay; format: functional; procedure, shortened: as §3
[14] = tested on: Mycobacterium tuberculosis; test: Antimycobacterial activity against Mycobacterium tuberculosis H37Ra at 10 ug/mL by microplate Alamar blue assay; format: functional; procedure, shortened: as §3
[15] = tested on: Streptococcus pyogenes; test: Antibacterial activity Streptococcus pyogenes ATCC 19615 after 16 to 20 hrs by broth microdilution method; format: functional; procedure, shortened: as §1
[16] = tested on: Mycobacterium tuberculosis; test: Antimycobacterial activity against Mycobacterium tuberculosis H37Ra at 50 ug/mL by microplate Alamar blue assay; format: functional; procedure, shortened: as §3
[17] = Toxicity against human foreskin fibroblast cells after 3 days by MTT test; format: cell-based; procedure, shortened: as §4
[18] = tested on: Bacillus subtilis; test: Antibacterial activity against Bacillus subtilis ATCC 6633 after 16 to 20 hrs by broth microdilution method; format: functional; procedure, shortened: as §1
[19] = tested on: Mycobacterium tuberculosis; test: Antimycobacterial activity against Mycobacterium tuberculosis H37Ra by microplate Alamar blue assay; format: functional; procedure, shortened: as §2
[20] = tested on: Listeria monocytogenes; test: Antibacterial activity Listeria monocytogenes ATCC 15313 after 16 to 20 hrs by broth microdilution method; format: functional; procedure, shortened: as §1
[21] = tested on: Mycobacterium avium; test: Antimycobacterial activity against Mycobacterium avium ATCC 25291 at 50 ug/mL by microplate Alamar blue assay; format: functional; procedure, shortened: as §3
[22] = tested on: Salmonella typhimurium; test: Antibacterial activity against Salmonella Typhimurium after 16 to 20 hrs by broth microdilution method; format: functional, Salmonella enterica subsp. enterica serovar Typhimurium; conditions: for MIC: Salmonella enterica; procedure, shortened: as §1
[23] = tested on: Mycobacterium avium; test: Antimycobacterial activity against Mycobacterium avium ATCC 25291 at 2 ug/mL by microplate Alamar blue assay; format: functional
[24] = tested on: Klebsiella aerogenes; test: Antibacterial activity against Enterobacter aerogenes at 1 ug/ml after 16 to 20 hrs by broth microdilution method; format: functional
[25] = tested on: Bacillus subtilis; test: Antibacterial activity against Bacillus subtilis ATCC 6633 at 1 ug/ml after 16 to 20 hrs by broth microdilution method; format: functional
[26] = tested on: Staphylococcus epidermidis; test: Antibacterial activity against Staphylococcus epidermidis ATCC 14990 at 1 ug/ml after 16 to 20 hrs by broth microdilution method; format: functional
[27] = tested on: Pseudomonas aeruginosa; test: Antibacterial activity against Pseudomonas aeruginosa […] at 1 ug/ml after 16 to 20 hrs by broth microdilution method; format: functional
[28] = tested on: Listeria monocytogenes; test: Antibacterial activity Listeria monocytogenes ATCC 15313 at 1 ug/ml after 16 to 20 hrs by broth microdilution method; format: functional
[29] = tested on: Salmonella typhimurium; test: Antibacterial activity against Salmonella Typhimurium at 1 ug/ml after 16 to 20 hrs by broth microdilution method; format: functional, Salmonella enterica subsp. enterica serovar Typhimurium; conditions: Salmonella enterica
[30] = tested on: Escherichia coli; test: Antibacterial activity against Escherichia coli ATCC 25922 at 1 ug/ml after 16 to 20 hrs by broth microdilution method; format: functional
[31] = tested on: Staphylococcus aureus; test: Antibacterial activity against Staphylococcus aureus ATCC 25923 at 1 ug/ml after 16 to 20 hrs by broth microdilution method; format: functional
[32] = tested on: Streptococcus pyogenes; test: Antibacterial activity Streptococcus pyogenes ATCC 19615 at 1 ug/ml after 16 to 20 hrs by broth microdilution method; format: functional
[33] = tested on: Enterococcus faecalis; test: Antibacterial activity Enterococcus faecalis ATCC 29212 at 1 ug/ml after 16 to 20 hrs by broth microdilution method; format: functional
[34] = tested on: Streptococcus pneumoniae; test: Antibacterial activity Streptococcus pneumoniae ATCC 49619 at 1 ug/ml after 16 to 20 hrs by broth microdilution method; format: functional

SMILES	Inhibition [1]	MIC90 [2]	Inhibition [3]	Inhibition [5]	MIC [7]	Inhibition [9]	MIC [10]	MIC [11]	MIC [12]	Inhibition [15]	MIC90 [19]	Inhibition [20]	MIC [22]	inhibition at 2 µg/mL [23]	inhibition at 1 µg/mL [25]	inhibition at 1 µg/mL [26]	inhibition at 1 µg/mL [28]	inhibition at 1 µg/mL [29]	Inhibition [18]	inhibition at 1 µg/mL [32]	also measured
CCCCCCCCCCCC#Cc1cn([C@@H]2O[C@H](CO)[C@@H](O)[C@H]2F)c(=O)[nH]c1=O	100%	50 µg/mL (≈ 118 µM)	100%	100%	> 100 µg/mL	100%	> 100 µg/mL	> 100 µg/mL	> 100 µg/mL	100%	1 µg/mL (≈ 2.36 µM)	100%	> 100 µg/mL								MIC ([1]; Enterococcus faecalis, ATCC 29212): 100 µg/mL (≈ 236 µM); MIC ([3]; Staphylococcus epidermidis, ATCC 14990): 100 µg/mL (≈ 236 µM); inhibition at 100 µg/mL [4]: 100%; MIC ([5]; Staphylococcus aureus, ATCC 25923): 100 µg/mL (≈ 236 µM); CC10 [6]: > 100 µg/mL; inhibition at 1 µg/mL [8]: 90%; MIC ([9]; Streptococcus pneumoniae, ATCC 49619): 100 µg/mL (≈ 236 µM); inhibition at 100 µg/mL [13]: 100%; inhibition at 10 µg/mL [14]: 100%; MIC ([15]; Streptococcus pyogenes, ATCC 19615): 100 µg/mL (≈ 236 µM); inhibition at 50 µg/mL [16]: 100%; CC50 at 72 h [17]: > 100 µg/mL; MIC ([18]; Bacillus subtilis, ATCC 6633): > 100 µg/mL; MIC ([20]; Listeria monocytogenes, ATCC 15313): 100 µg/mL (≈ 236 µM); inhibition at 50 µg/mL [21]: 50%
CC[C@H]1OC(=O)[C@H](C)[C@@H](O[C@H]2C[C@@](C)(OC)[C@@H](O)[C@H](C)O2)[C@H](C)[C@@H](O[C@@H]2O[C@H](C)C[C@H](N(C)C)[C@H]2O)[C@](C)(OC)C[C@@H](C)C(=O)[C@H](C)[C@@H](O)[C@]1(C)O [CLARITHROMYCIN]		2 µg/mL (≈ 2.67 µM)												95%							
CO[C@H]1/C=C/O[C@@]2(C)Oc3c(C)c(O)c4c(O)c(c(/C=N/N5CCN(C)CC5)c(O)c4c3C2=O)NC(=O)/C(C)=C\C=C\[C@H](C)[C@H](O)[C@@H](C)[C@@H](O)[C@@H](C)[C@H](OC(C)=O)[C@@H]1C [RIFAMPIN]		2 µg/mL (≈ 2.43 µM)	100%	100%	> 100 µg/mL		> 100 µg/mL	100 µg/mL (≈ 122 µM)	> 100 µg/mL	100%	0.5 µg/mL (≈ 0.608 µM)	100%	> 100 µg/mL	90%	100%	100%	100%	100%	100%	100%	inhibition at 1 µg/mL [24]: 100%; inhibition at 1 µg/mL [27]: 100%; Inhibition [10]: 100%; Inhibition [11]: 100%; Inhibition [12]: 100%; inhibition at 1 µg/mL [30]: 100%; inhibition at 1 µg/mL [31]: 100%; Inhibition [22]: 100%
CN[C@H](CC(C)C)C(=O)N[C@H]1C(=O)N[C@@H](CC(N)=O)C(=O)N[C@H]2C(=O)N[C@H]3C(=O)N[C@H](C(=O)N[C@H](C(=O)O)c4cc(O)cc(O)c4-c4cc3ccc4O)[C@H](O)c3ccc(c(Cl)c3)Oc3cc2cc(c3O[C@@H]2O[C@H](CO)[C@@H](O)[C@H](O)[C@H]2O[C@H]2C[C@](C)(N)[C@H](O)[C@H](C)O2)Oc2ccc(cc2Cl)[C@H]1O [VANCOMYCIN]	100%		50%		> 100 µg/mL	100%	> 100 µg/mL	> 100 µg/mL	> 100 µg/mL	100%		100%			50%	50%	100%	50%	50%	100%	inhibition at 1 µg/mL [33]: 100%; inhibition at 1 µg/mL [34]: 100%; Inhibition [22]: 50%
